Measurements of several laboratories.
Lines come from different studies, so protocols differ.
Target: Serine/threonine-protein kinase WNK3 (WNK3, Homo sapiens, UniProt Q9BYP7)

CN(c1ccnc(CNc2nc(Nc3ccc4c(c3)CC(=O)N4)ncc2C(F)(F)F)n1)S(C)(=O)=O
remaining binding (cell-free assay; competition with immobilised ligand; 1 µM): 79%

O=C(NCCCN1CCOCC1)c1ccc(Nc2nccc(-c3cc4ccccc4s3)n2)cc1
remaining binding (binding; competition with immobilised ligand; 1 µM): 100%

Cc1nccc(COC(=O)N2C[C@@H]3[C@@H](CNC(=O)c4ccc5[nH]nnc5c4)[C@@H]3C2)n1
remaining binding (cell-free assay; competition with immobilised ligand; 1 µM): 91%

O=C(c1ccc(Nc2nccc(-c3cc4ccccc4s3)n2)cc1)N1CCC(N2CCCC2)CC1
remaining binding (binding; competition with immobilised ligand; 1 µM): 100%

CCN1CCN(Cc2ccc(C(=O)Nc3ccc(C)c(Oc4ccc5c(c4)CC(=O)N5)c3)cc2C(F)(F)F)CC1
remaining binding (binding; competition with immobilised ligand; 1 µM): 100%

COc1ccc2c(c1)O[C@@H](c1ccc(OC)c(OC)c1)C[C@H]2NC(=O)C1(c2ccc3c(c2)OC(F)(F)O3)CC1
remaining binding (cell-free assay; competition with immobilised ligand; 1 µM): 100%

CNC(=O)[C@@H]1CC[C@@H](n2c(-c3ccc4cnccc4c3)nc3ccc(C(=O)NCc4cccc(C(N)=O)c4)cc32)C1
remaining binding (binding; competition with immobilised ligand; 1 µM): 100%

Cc1c[nH]c2nccc(Oc3c(F)cc(Nc4cc(Cl)nc(N)n4)cc3F)c12
remaining binding (cell-free assay; competition with immobilised ligand; 0.1 µM): 90%

F[C@@H]1CCN(c2nccc(-c3cnn4ncccc34)n2)C1
remaining binding (binding; 1 µM): 100%

COc1cnc(Nc2cccc(S(N)(=O)=O)c2)nc1N1CCN(c2ccccc2)CC1
remaining binding (binding; competition with immobilised ligand; 1 µM): 97%

COc1ncc2cc3ccccc3nc2c1C#N
remaining binding (cell-free assay; competition with immobilised ligand; 5 µM): 96%

O=C(c1ccc(Nc2ncc(Cl)c(-c3cc4ccccc4s3)n2)cc1)N1CCC(N2CCCC2)CC1
remaining binding (binding; competition with immobilised ligand; 1 µM): 100%

c1cnn2ncc(-c3ccnc(N4CCC45COC5)n3)c2c1
remaining binding (binding; 1 µM): 68%

Cn1cc(Cl)c2c(Oc3c(F)cc(Nc4cc(Cl)nc(N)n4)cc3F)ccnc21
remaining binding (cell-free assay; competition with immobilised ligand; 0.1 µM): 95%

CN(CCCC(F)(F)F)c1nccc(-c2cnn3ncccc23)n1
remaining binding (binding; 1 µM): 100%

FC(F)(F)Oc1cccc(-c2cnc3ccc(-c4ccncc4)nn23)c1
remaining binding (binding; competition with immobilised ligand; 5 µM): 77%

CC1CCCN1c1nccc(-c2cnn3ncccc23)n1 (stereo not shown)
remaining binding (binding; 1 µM): 100%

Cn1nc(C(F)(F)F)cc1-c1cnc(N2CCc3cc(S(=O)(=O)Nc4c(F)cc(Cl)cc4F)cc(N4CCCC4=O)c32)nc1
remaining binding (cell-free assay; competition with immobilised ligand; 1 µM): 97%

N[C@H]1CCN(c2nccc(-c3cnn4ncccc34)n2)C1
remaining binding (binding; 1 µM): 90%

O=C(NCC1CCOCC1)c1n[nH]cc1NC(=O)c1c(F)cccc1F
remaining binding (binding; competition with immobilised ligand; 1 µM): 95%

COc1ccnn2ncc(-c3ccnc(N(C)C)n3)c12
remaining binding (binding; 1 µM): 92%

C=CC(=O)N1CCC(C(=O)NCC(=O)N2CCN(c3nc(-c4cnc(N)nc4C(F)F)nc(N4CCOCC4)n3)CC2)CC1
remaining binding (binding; competition with immobilised ligand; 1 µM): 96%
